“Also recorded” adds a separate entry of the source. Where two headings read alike, the source gives them in different places.
Columns and labels:
[1] = system: CYP3A4/CYP3A5‐dependent metabolism; assay type: in vivo, patients (kidney transplant recipients with late ABMR); conditions: for C0/D ratio: week 12, median [IQR]
[2] = earlier studies; cited from earlier work
CYP2C19 and CYP3A4 = assay: Pantoprazole pharmacokinetics; assay type: in vivo, patients (kidney transplant recipients with late ABMR)
In short: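 20 mg pantoprazole given as an i.v. bolus on day 0, week 12 and week 52. At day 0 and week 12, dosing preceded study injection. EDTA blood was drawn pre-dose and 1, 2, 3, 4, 5 and 6 h after dosing, spun at 2000 g for 10 min at 4°C and stored at −80 °C. Plasma levels measured by HPLC-MS/MS. Noncompartmental Cmax, AUC0-last, AUC0-inf and T1/2 reported as median (IQR); Wilcoxon/Mann–Whitney tests.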

CYP enzymes = conditions: critically ill patients; cited from earlier work
CYP3A4/CYP3A5 = assay type: in vivo, patients (kidney transplant recipients with late ABMR); conditions: human, whole blood, C0 level; for C0 at 12 week: week 12, median [IQR]
CYP3A4 [3] = conditions: patients with rheumatoid arthritis; cited from earlier work
CYP3A4 [4] = conditions: 19 patients with active rheumatoid arthritis; cited from earlier work
[5] = system: late antibody‐mediated rejection (ABMR); conditions: cited from earlier work
Liver parameters = assay type: in vivo, patients (kidney transplant recipients with late ABMR); conditions: ALAT, AST, CHE
C‐reactive protein (CRP) = assay: High‐sensitive CRP under clazakizumab; assay type: in vivo, patients (kidney transplant recipients with late ABMR); conditions: clazakizumab 25 mg s.c. 4‐weekly
In short: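 Serum high-sensitivity CRP measured by latex particle-enhanced immunoturbidimetric assay on an automated analyser (functional sensitivity 0.03 mg/dl). Randomised double-blind design: clazakizumab 25 mg s.c. or 0.9% saline placebo every 4 weeks to week 12, then open clazakizumab 4-weekly to week 52. Data given as median (IQR).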

[6] = Clazakizumab arm (n = 10), median (IQR)
[7] = Placebo arm (clazakizumab in part B), median (IQR)
[8] = Placebo arm (n = 10), median (IQR)

CO[C@H]1C[C@@H]2CC[C@@H](C)[C@@](O)(O2)C(=O)C(=O)N2CCCC[C@H]2C(=O)O[C@H]([C@H](C)C[C@@H]2CC[C@@H](OCCO)[C@H](OC)C2)CC(=O)[C@H](C)/C=C(\C)[C@@H](O)[C@@H](OC)C(=O)[C@H](C)C[C@H](C)/C=C/C=C/C=C/1C [everolimus]
decrease in C0/D ratio ([1]; single patient, individual course over the study): approximately 50%

COc1ccnc(C[S+]([O-])c2nc3ccc(OC(F)F)cc3[nH]2)c1OC (centres unmarked) [pantoprazole]
half‐life [2]: generally less than two hours
time to complete absorption [2]: about 12 hours
Percent change from day 0 to week 12, AUC0‐inf (CYP2C19 and CYP3A4; [6]): 4.0 (−6.4‐80.3) Percent
Percent change from day 0 to week 12, T1/2 (CYP2C19 and CYP3A4; [6]): 18.4 (−0.4–23.2) Percent
Percent change from day 0 to week 52, AUC0‐inf (CYP2C19 and CYP3A4; Clazakizumab arm, median (IQR)): 52.3 (−5.6–64.1) Percent
Percent change from day 0 to week 52, AUC0‐last (CYP2C19 and CYP3A4; Clazakizumab arm, median (IQR)): 41.9 (0.4–84.5) Percent
Percent change from day 0 to week 52, Cmax (CYP2C19 and CYP3A4; Clazakizumab arm, median (IQR)): 22.5 (1.6‐37.8) Percent
Percent change from day 0 to week 52, T1/2 (CYP2C19 and CYP3A4; Clazakizumab arm, median (IQR)): 8.8 (−9.7‐56.8) Percent
Percent change from day 0 to week 52, AUC0‐inf (CYP2C19 and CYP3A4; [7]): 0.72 (−42.7–64.0) Percent
Percent change from day 0 to week 52, AUC0‐last (CYP2C19 and CYP3A4; [7]): 13.6 (−47.2–50.5) Percent
Percent change from day 0 to week 12, AUC0‐inf (CYP2C19 and CYP3A4; [8]): 13.8 (−17.7‐27.8) Percent
Percent change from day 0 to week 12, AUC0‐last (CYP2C19 and CYP3A4; [8]): 15.6 (−18.7‐31.1) Percent
Percent change from day 0 to week 12, Cmax (CYP2C19 and CYP3A4; [8]): 5.7 (−10.7‐41.3) Percent
Percent change from day 0 to week 12, T1/2 (CYP2C19 and CYP3A4; [8]): 0.2 (−14.4‐21.5) Percent
Percent change from day 0 to week 12, AUC0‐inf (CYP2C19 and CYP3A4; Total (n = 20), median (IQR)): 11.6 (−11.7‐31.4) Percent
Percent change from day 0 to week 12, AUC0‐last (CYP2C19 and CYP3A4; Total (n = 20), median (IQR)): 10.4 (−8.0‐27.8) Percent
Percent change from day 0 to week 12, Cmax (CYP2C19 and CYP3A4; Total (n = 20), median (IQR)): 2.1 (−12.2‐26.3) Percent
Percent change from day 0 to week 12, T1/2 (CYP2C19 and CYP3A4; Total (n = 20), median (IQR)): 5.9 (−4.5–23.2) Percent
Percent change from day 0 to week 52, AUC0‐inf (CYP2C19 and CYP3A4; Total, median (IQR)): 31.9 (−22.5–64.0) Percent
Percent change from day 0 to week 52, AUC0‐last (CYP2C19 and CYP3A4; Total, median (IQR)): 25.3 (−15.9–51.7) Percent
Percent change from day 0 to week 52, Cmax (CYP2C19 and CYP3A4; Total, median (IQR)): 5.5 (−22.1‐33.6) Percent
Cmax (CYP2C19 and CYP3A4; human, plasma, iv, 20 mg, Cmax, 20 mg i.v., day 0, Total (n = 20), median (IQR)): 1490 ng/mL
half-life (CYP2C19 and CYP3A4; human, plasma, iv, 20 mg, T1/2, 20 mg i.v., day 0, Total (n = 20), median (IQR)): 1.08 h
half‐life, fold longer than in this study's patients / healthy volunteers (CYP enzymes): approximately 5 fold

C=CC[C@@H]1/C=C(\C)C[C@H](C)C[C@H](OC)[C@H]2O[C@@](O)(C(=O)C(=O)N3CCCC[C@H]3C(=O)O[C@H](/C(C)=C/[C@@H]3CC[C@@H](O)[C@H](OC)C3)[C@H](C)[C@@H](O)CC1=O)[C@H](C)C[C@@H]2OC [tacrolimus]
C0/D ratio ([1]; clazakizumab arm (n = 6)): 2.15 [1.13–4.35] ng/ml/mg
C0/D ratio ([1]; placebo arm (n = 7)): 2.0 [0.73–2.03] ng/ml/mg
C0 at 12 week (CYP3A4/CYP3A5; clazakizumab arm (n = 6)): 7 ng/mL
C0 at 12 week (CYP3A4/CYP3A5; placebo arm (n = 7)): 6.4 ng/mL
concentration at 0 day (CYP3A4/CYP3A5; baseline, Clazakizumab arm, median (IQR)): 5.6 ng/mL

tocilizumab: anti‐IL‐6R antibody
effect on CYP activity and simvastatin metabolism (CYP3A4 [3]): restored diminished CYP activity and substantially enhanced the metabolism of simvastatin

B1: sarilumab: anti‐IL‐6R antibody (antibody, chains of the INN, looked up, V domains shown)
VH: EVQLVESGGGLVQPGRSLRLSCAASRFTFDDYAMHWVRQAPGKGLEWVSGISWNSGRIGYADSVKGRFTISRDNAENSLFLQMNGLRAEDTALYYCAKGRDSFDIWGQGTMVTVSS
VL: DIQMTQSPSSVSASVGDRVTITCRASQGISSWLAWYQQKPGKAPKLLIYGASSLESGVPSRFSGSGSGTDFTLTISSLQPEDFASYYCQQANSFPYTFGQGTKLEIK
effect on altered simvastatin exposure (CYP3A4 [4]): fully reversed

B2: clazakizumab: monoclonal anti‐IL‐6 antibody (Vitaeris Inc.), 25 mg subcutaneously at 4‐weekly intervals (antibody, chains of the INN, looked up, V domains shown)
VH: EVQLVESGGGLVQPGGSLRLSCAASGFSLSNYYVTWVRQAPGKGLEWVGIIYGSDETAYATSAIGRFTISRDNSKNTLYLQMNSLRAEDTAVYYCARDDSSDWDAKFNLWGQGTLVTVSS
VL: AIQMTQSPSSLSASVGDRVTITCQASQSINNELSWYQQKPGKAPKLLIYRASTLASGVPSRFSGSGSGTDFTLTISSLQPDDFATYYCQQGYSLRNIDNAFGGGTKVEIK
effect on DSA ([5]; after 3 months): significant reduction of DSA
effect on ABMR activity (microcirculation inflammation, molecular ABMR scores) ([5]; after prolonged treatment): modulation of ABMR activity
effect on progression of graft dysfunction ([5]; over a period of a year): significantly halted the progression of graft dysfunction
impact on pantoprazole pharmacokinetics / CYP‐dependent drug metabolism (CYP2C19 and CYP3A4; IL‐6 blockade up to 52 weeks): no clinically meaningful impact; also recorded: did not enhance CYP‐dependent drug metabolism
effect on liver parameters (Liver parameters): no meaningful effect
effect on CRP levels (C‐reactive protein (CRP)): suppressed to undetectable levels; also recorded: virtually complete reduction
